Experimental data from paper PMC3475218 (Theranostics, 2012).
“And” between values parts separate entries of the source, which are not always exact repeats. Equal values may be shown once.

What was measured:
[1] = Zeta potential measurement; format: physicochemical; settings: ultrapure water, pH ~ 7.0, 5 mM gadolinium, 20°C, Zetasizer Nano ZS
In short: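 Nanoparticles were suspended in ultrapure water at pH ~7.0 and 5 mM Gd and measured by electrophoretic light scattering (532 nm laser). Readings were taken 2.00 mm from the cell wall with an automatic attenuator at 20°C. Each sample ran 15 runs of 10 s, repeated three times.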

[2] = system: recombinant chimeric neuropilin-1 (NRP-1) protein; assay: Competitive binding to recombinant NRP-1 protein; settings: 5 ng/mL biotinylated VEGF165, 2 µg/mL heparin, 2 h room temperature; n=3
In short: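 Plates coated overnight at room temperature with recombinant chimeric NRP-1 (2 µg/mL in PBS), washed with PBS/0.05% Tween 20, and blocked with PBS/0.5% BSA for 1 h at 37°C. Biotinylated VEGF165 (5 ng/mL, with 2 µg/mL heparin) was added with increasing test nanoparticle concentrations, Gd-matched control nanoparticles, or excess unlabelled VEGF165 (0.5 µg/mL). Streptavidin-HRP colorimetric read-out at 450 nm was expressed relative to the no-competitor control, in triplicate.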

MDA-MB-231 cells [3] = assay: Photodynamic activity; format: cell-based, human; settings: for DL50 (50% cell growth inhibitory light dose): 652 nm, 24 h incubation, MTT 24 h post-irradiation, six replicates
MDA-MB-231 cells [4] = assay: Photo-induced cytotoxicity, real-time impedance-based cell analysis; parameters: species or system human; settings: first 24 h post-exposure, before light irradiation; mean of six replicates
In short: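 MDA-MB-231 cells were cultured in RPMI with 9% heat-inactivated FBS, penicillin/streptomycin and 2 mM L-glutamine at 37°C, 5% CO2. Cells were seeded at 10^4 per well on electrode plates, and impedance was read every 15 min. At 24 h, test nanoparticles were added at final photosensitizer concentrations of 0.05–10.00 µM, or Gd-matched control nanoparticles at 2.9–585.0 µM. Cells were kept in darkness for 24 h before washing, with six replicates. Cell index was calculated as background-subtracted impedance.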

[5] = system: orthotopic U87 human glioblastoma (tumor tissue) in nude rats; assay: In vivo tumor MRI contrast enhancement kinetics; parameters: species or system rat; settings: i.v., 25 µmol of Gd / 250 g
In short: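 Male athymic nude rats (rnu/rnu) received 5.10^5 U87 cells in 5 μL HBSS stereotactically into the right striatum (0.5 mm anterior, 2.7 mm lateral to bregma) under i.p. ketamine/xylazine. About 20 days later, nanoparticles were given intravenously in 500 µL, diluted in 9‰ NaCl from an iso-osmolar 100 mM Gd stock at pH ~7.4. Tumor MRI signal was normalized to pre-injection and contralateral tissue, and its decline from peak was followed.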

[6] = UV/Vis absorption and fluorescence spectra; format: physicochemical; settings: from UV/Vis calibration curve of free TPC
In short: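 Absorption spectra were recorded by UV-visible spectrophotometry on ethanol suspensions of nanoparticles and free photosensitizer. Fluorescence spectra were acquired on a spectrofluorimeter with xenon lamp excitation and a thermostatted cell compartment at 25°C.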

neuropilin-1 (NRP-1) = settings: receptor expressed in angiogenic vasculature; ref [19], [20], [22]; cited from earlier work

Substance	Zeta potential [1] [mV]	Binding to NRP-1 (qualitative) [2]	DL50 (50% cell growth inhibitory light dose) (MDA-MB-231 cells [3]; 0.1 µM TPC)	DL50 (50% cell growth inhibitory light dose) (MDA-MB-231 cells [3]; 1.0 µM TPC)	Photocytotoxic effectiveness, 1.0 µM vs 0.1 µM TPC (MDA-MB-231 cells [3]; ratio of DL50 at 0.1 and 1.0 µM) [times]	Cell index before irradiation (MDA-MB-231 cells [4])	Rate of decrease of tumor MRI contrast ([5]; decrease from maximum peak)	Half-life in tumor tissue (T1/2) ([5]; semi-logarithmic presentation of MRI contrast enhancement decrease) [h]	TPC molecules per nanoparticle [6]	NRP-1 targeting (qualitative) (neuropilin-1 (NRP-1))
H-ATWLPPR-OH [NP-TPC-ATWLPPR]	12.9±4	greatly displaced	9.16 J/cm^2 and 9.2 J/cm^2	2.80 J/cm^2 and 2.8 J/cm^2	3.3	no decrease in cell index values	-0.0072 .min^-1	1.604	~ 1.7 TPC molecules per nanoparticle	–
H-ATWLPPR-OH [ATWLPPR]	–	–	–	–	–	–	–	–	–	selectively target NRP-1 receptor
